Most compounds without a hit are left out; they make up all but 4.6% or so of the library.
PolyA inh – inhibitors of polyadenylation in S. cerevisiae | S. cerevisiae SKY197-pL101 polyadenylation reporter, beta-gal luminescence; efflux-impaired pdr1/pdr3 knockout yeast; score 100 = 6 SD above DMSO | activity score, % at 12 µM | 300,000 compounds, 0.02% hits | AID 1875;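 active = lowest replicate activity score at least 50, where 100 means six control SD above control mean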;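 also: yeast exposed to compound for 9 h at 30 °C; higher score means more reporter readthrough which indicates perturbed polyadenylation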
Pemphigus Ab inh – blocks pemphigus antibody binding to human desmoglein-3. P32926. DSG3-coupled beads, scFv-anti-DSG3-GFP binding, flow cytometry; stronger effect = lower value. binding (percent of control), % at 10 µM. 310,000 compounds, 0.48% hits. AID 588358;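 active = binding more than 3 SD below its plate's average and above zero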
NALP3 yeast inh – NALP3 inhibition in yeast; Yeast reconstituted NLRP3/ASC/caspase-1, beta-gal luminescence, 24 h; inhibition, % at 10 µM; AID 2825; 330,000 compounds, 0.39% hits;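 active = inhibition of 50% or more; inactive = inhibition below 50%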;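 also: plate controls were induced DMSO wells for no effect and uninduced yeast grown without galactose for full effect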
Arrestin-AP2 inh – blocks beta-arrestin peptide binding to AP2 adaptin | 340,000 compounds, 0.31% hits | FITC-arrestin peptide / GST-AP2 beads, flow cytometry; AP2 beta2 appendage carries R879A mutation | AID 504490 | inhibition, % at 10 µM;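 active = inhibition above a set limit, near 3 SD of compounds lacking own fluorescence, cut at about 54% in these data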;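 also: plate controls were DMSO wells for no effect and 5 µM unlabelled arrestin peptide for full effect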
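Measured by: flow cytometry, FL1 (488/535 nm); Material: AP2 appendage R879A on GSH beads; Evaluation: percent response; Timing: pre-incubation 12 min, peptide binding 1 h, room temperature; Also added: 50 nM FITC-arrestin peptide; Medium: PBS with 0.05% Tween 20 and 0.1% BSA.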
NALP1 yeast inh – NALP1 inhibition. S. cerevisiae NALP1/ASC/caspase-1 growth, X-gal OD620, 72 h. inhibition, % at 10 µM. 280,000 compounds, 0.61% hits. AID 2071; in the data active = inhibition mostly above about 24%, no sharp cut-off; inactive = mostly below about 32%
ALR inh – human ALR oxidase inhibition via reduced H2O2; purified ALR, DTT oxidation, H2O2 HRP-luminol luminescence; 290,000 compounds, 3.8% hits; inhibition, % (concentration not given with the values); AID 485317; P55789;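 active = mean replicate inhibition above about 79%, with every replicate also reaching it, limit read from the data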
Target sequence (P55789 whole entry, looked up): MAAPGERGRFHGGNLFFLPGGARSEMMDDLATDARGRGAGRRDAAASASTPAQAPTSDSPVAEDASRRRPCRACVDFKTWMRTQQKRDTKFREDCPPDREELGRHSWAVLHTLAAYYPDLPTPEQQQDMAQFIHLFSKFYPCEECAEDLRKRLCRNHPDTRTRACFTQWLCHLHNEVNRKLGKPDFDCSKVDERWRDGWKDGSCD
Starred values were filed as active, the others as inactive; / = no result shown.

SMILES	PolyA inh	Pemphigus Ab inh	NALP3 yeast inh	Arrestin-AP2 inh	NALP1 yeast inh	ALR inh
CCCn1c2ccc(/C(C)=N\O)cc2c2cc(/C(C)=N/O)ccc21	-66.5	100.4	27.2	-1.5	9.3	98.2*
Cn1nc(-c2ccc(Cl)cc2)c2cc(C(=O)N3CCOCC3)sc21	-6.6	110.4	8.9	22.4	0.3	95.2*
COC(=O)c1ccc(C(=O)N2CCCC(Nc3ccc(C(C)C)cc3)C2)cc1 (stereo not given)	3.7	106.2	6.3	52.4	17.0	98.1*
CCCCNC(=O)CSc1nc(O)c(Cc2ccc(OC)cc2)c(=O)[nH]1	-8.7	101.4	7.6	-2.3	/	/
Nc1c(/C=C2/C=CC(=O)C(O)=C2)c(=O)nc2sc(CC(=O)N3CCCC3)nn12	-7.9	111.5	12.7	5.9	-15.7	99.2*
COc1cc(/C=N/Nc2ccc(Cl)nn2)cc(OC)c1O	-1.6	93.9	-9.2	41.4	5.5	94.5*
Cc1ccc(N2CCC(N3CCN(C4CCCCC4)C(CCO)C3)CC2)cc1 (stereo not given)	-1.6	99.4	0.3	7.8	3.7	99.1*
CCc1cc2c3c(c1)C(C)CC(C)(C)N3C(=O)/C2=C1\SC(=O)NC1=O (stereo not given)	-13.7	90.7	17.6	13.4	-3.6	96.6*
O=C(CN1C(=O)NC2(CCCC2)C1=O)NCCc1ccc(F)cc1	/	89.8	6.1	30.7	/	-3.0
CCN(C[C@H]1N[C@@](C)(C(=O)OC)[C@H]2C(=O)N(C)C(=O)[C@@H]12)C(=O)COc1ccccc1	/	110.7	15.2	15.5	/	3.1
CC(=O)Nc1ccc(SC[C@H](Cc2ccccc2)N2CCN(CCc3ccccc3)CCC2=O)cc1	4.3	102.9	3.8	1.2	5.2	/
c1csc(CNc2nc(-c3cccs3)nc3ccccc23)c1	-21.2	116.1	-4.4	8.8	2.8	95.7*
O=C(NC1CCCCC1)c1sc(=S)n2c1[nH]c(=O)c1ccccc12	-68.8	/	-23.3	5.6	-3.4	96.9*
CN1CCC(N2CCN(c3cccc(C(F)(F)F)c3)CC2)CC1	3.2	124.1	11.1	0.4	8.2	-6.9
O=C(c1cccs1)N1CCN=C1SCc1ccccc1F	15.4	87.8	-17.9	-16.0	6.5	-12.7
COC(=O)/C=C/S(=O)(=O)c1ccc(NC(C)=O)cc1	-15.4	95.6	-21.7	7.5	-3.4	98.3*
CCCC[C@@H]1C=C(C(=O)O)[C@H](c2ccc(Br)cc2)N1S(=O)(=O)c1ccc(C)cc1	/	105.4	8.6	-1.9	/	/
CCC(C(=O)NCc1ccccn1)n1c2ccccc2c2nc(=O)cc(C)n21 (stereo not given)	2.7	100.1	10.8	-3.0	15.1	-5.9
Cn1c(SCC(=O)c2ccc(O)c(O)c2)nnc1-c1cccs1	21.0	134.8	13.7	-15.2	13.3	99.0*
O=C(c1nc2n(n1)C(c1ccc(Cl)cc1)C=C(c1ccccc1)N2)N1CCOCC1 (stereo not given)	3.3	90.7	-22.8	-7.9	30.9*	1.0
Cc1ccc(NC(=O)C(C)OC(=O)COc2cccc(C(F)(F)F)c2)cc1 (stereo not given)	/	98.3	15.8	-21.5	/	-1.5
CCOc1cc(/C=N/O)ccc1OCc1ccc(C)cc1	-40.4	100.0	16.6	13.2	40.1	98.0*
Cc1c(N)c(C(C)(C)C)cc(C(C)(C)C)c1[N+](=O)[O-]	-25.1	107.0	15.8	2.6	50.2	-7.3
O=C(NCc1ccco1)c1cc2cc(Br)ccc2o1	-12.5	112.6	28.3	-9.5	18.1	97.9*
OCCNc1ncnc2c1nnn2Cc1ccccc1Cl	/	95.2	/	/	/	/
SMILES	PolyA inh	Pemphigus Ab inh	NALP3 yeast inh	Arrestin-AP2 inh	NALP1 yeast inh	ALR inh
Cc1ccc(CSc2ncnc3c2cnn3-c2ccccc2)cc1	0.6	101.8	-26.6	34.5	24.5	-4.2
CCc1c(O)nc(SCC(=O)Nc2ccccc2)n(-c2ccccc2C)c1=O	/	96.8	/	/	/	/
CCOC(=O)c1nc2sc3c(c2c(=O)[nH]1)CCC(C)C3 (stereo not given)	-0.4	92.8	17.5	-3.2	/	-9.9
Cc1cc(Nc2nc3ccccc3nc2Cl)n(-c2ccccc2)n1	-20.7	100.2	5.9	-2.6	-3.7	96.3*
CS(=O)(=O)N1CCN=C1SCc1ccccc1	-16.7	100.6	16.1	3.5	-6.2	-3.2
COc1ccc(Nc2ncc(C(=O)O)c3ccccc23)cc1	6.0	95.8	14.6	6.9	18.1	-25.4
Cc1ccc(NCC(=O)c2ccccc2)cc1Cl	-20.9	103.6	9.5	3.4	32.0	-3.6
CC12CCC=CC1=C(C=O)C1C2CCC2(C)C(O)CCC12 (stereo not given)	/	116.9	/	5.7	/	/
O=C(c1cccs1)N1CCN=C1SCc1cccnc1	1.9	/	5.0	7.5	7.4	98.7*
CN(C(=O)CSc1nc(O)cc(=O)n1C1CCCC1)c1ccccc1	7.8	108.4	-4.5	-0.6	19.2	97.8*
Nc1ccc2nc(-c3ccc(Cl)cc3)[nH]c2c1	-4.0	94.9	17.0	2.6	4.9	98.9*
Cc1ccc(CSCC(=O)Nc2ccc(N3CCOCC3)cc2N2CCOCC2)cc1	-11.5	113.0	18.0	9.3	/	98.4*
CCOC(=O)CSc1nnc(NC(=O)c2cccc([N+](=O)[O-])c2C)s1	-1.9	90.9	18.8	2.0	27.1	-4.4
Cc1cccc(CN2C(=O)N/C(=C/c3cc(C)n(-c4ccccn4)c3C)C2=O)c1	-5.4	109.1	3.6	11.8	22.8	-2.6
O/N=C/c1ccc(OCc2ccccc2)c(Br)c1	-39.6	96.5	/	-3.2	16.0	35.2
CN(C)c1ccc(-c2nc3cc(N)ccc3o2)cc1	1.7	111.3	42.0	15.5	4.4	98.7*
CC1(C)CC(C(CC(=O)N2CCCC2)Cc2ccccc2)CCO1 (stereo not given)	7.2	96.1	1.8	15.6	/	-5.7
CN(C)c1ccc(N/C(=N\S(=O)(=O)c2cccs2)c2ccccc2)cc1	0.6	84.3	3.5	9.2	22.6	98.8*
Cc1cc(=O)c2c(=O)[nH][nH]c2[nH]1	/	97.3	/	/	/	/
CCOc1ccccc1NC(=O)NCc1ccccn1	12.3	93.3	5.2	2.7	-1.6	-9.3
S=c1[nH]c2ccccc2n2c(=S)[nH]nc12	4.4	94.7	19.1	41.2	-12.3	98.7*
CC1CCc2sc(-c3n[nH]c(=S)o3)cc2C1 (stereo not given)	-10.2	103.0	0.9	-0.6	-8.1	98.2*
N#CC1=C(N)Oc2cc(N)ccc2C1c1ccc(F)cc1 (stereo not given)	13.8	/	8.5	0.1	39.6	98.3*
Cc1ccc2ncccc2c1	/	99.8	11.7	20.9	/	28.1
Cc1cccc(CCN(C(=O)c2csnn2)C(C(=O)NC2CCCC2)c2ccco2)c1 (stereo not given)	0.0	100.3	23.3	14.1	5.6	2.6
O=c1cc(CN2CCc3ccccc32)c2ccc(O)cc2o1	-3.5	106.8	-3.1	6.3	7.7	99.4*
